# Assay results published in the M2OR odorant receptor database.
# Assays:
# Settings in all cases: stereoisomer not certain
# UniProt Q8VGX8 = molecular target: T1, UniProt Q8VGX8
# T1 sequence (whole entry): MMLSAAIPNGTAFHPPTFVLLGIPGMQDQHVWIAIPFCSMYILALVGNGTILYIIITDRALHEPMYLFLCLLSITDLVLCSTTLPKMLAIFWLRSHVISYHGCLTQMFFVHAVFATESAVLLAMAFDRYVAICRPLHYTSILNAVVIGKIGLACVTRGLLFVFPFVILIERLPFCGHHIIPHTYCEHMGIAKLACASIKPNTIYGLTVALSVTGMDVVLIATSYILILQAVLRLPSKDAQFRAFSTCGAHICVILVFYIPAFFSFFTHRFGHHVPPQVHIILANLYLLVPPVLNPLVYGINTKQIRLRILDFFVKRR
# How it was run: (§1)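 Assay methods differ from source to source, frequently being transient luciferase assays in mammalian cell lines. For each receptor–molecule pair, the label responsive (active) applies when the original authors judged the measured signal statistically different from baseline, and non-responsive (inactive) applies otherwise.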
# UniProt Q8VGY6 = molecular target: T2, UniProt Q8VGY6
# T2 sequence (whole entry): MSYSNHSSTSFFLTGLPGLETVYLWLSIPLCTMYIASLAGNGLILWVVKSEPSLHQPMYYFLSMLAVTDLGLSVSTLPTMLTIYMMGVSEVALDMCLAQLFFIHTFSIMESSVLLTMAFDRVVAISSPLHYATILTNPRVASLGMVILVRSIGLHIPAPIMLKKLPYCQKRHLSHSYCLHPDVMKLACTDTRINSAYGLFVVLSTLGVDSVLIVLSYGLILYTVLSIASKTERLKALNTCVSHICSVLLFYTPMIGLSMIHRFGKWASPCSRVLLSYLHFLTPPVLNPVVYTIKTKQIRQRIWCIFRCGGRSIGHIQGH
# How it was run: as §1
# UniProt Q8VGZ2 = molecular target: T3, UniProt Q8VGZ2
# T3 sequence (whole entry): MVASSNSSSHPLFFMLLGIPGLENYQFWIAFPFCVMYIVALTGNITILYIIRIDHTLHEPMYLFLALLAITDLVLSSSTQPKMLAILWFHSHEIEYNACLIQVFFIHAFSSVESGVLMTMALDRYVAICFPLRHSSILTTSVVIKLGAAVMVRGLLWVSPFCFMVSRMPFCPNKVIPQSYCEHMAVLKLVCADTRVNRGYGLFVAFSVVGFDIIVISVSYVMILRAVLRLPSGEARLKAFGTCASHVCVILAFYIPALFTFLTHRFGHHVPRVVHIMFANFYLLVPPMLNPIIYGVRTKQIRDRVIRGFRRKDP
# How it was run: as §1
# UniProt Q8VGZ7 = molecular target: T4, UniProt Q8VGZ7
# T4 sequence (whole entry): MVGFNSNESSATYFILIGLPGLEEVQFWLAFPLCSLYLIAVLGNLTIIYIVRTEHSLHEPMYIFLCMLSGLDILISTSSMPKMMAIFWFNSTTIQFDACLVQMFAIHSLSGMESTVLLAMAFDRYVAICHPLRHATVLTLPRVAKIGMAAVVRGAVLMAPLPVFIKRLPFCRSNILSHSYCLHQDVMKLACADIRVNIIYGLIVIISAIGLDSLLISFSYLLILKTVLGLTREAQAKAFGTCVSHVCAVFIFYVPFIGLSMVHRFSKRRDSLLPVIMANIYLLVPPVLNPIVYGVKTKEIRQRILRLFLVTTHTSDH
# How it was run: as §1
# UniProt Q8VH10 = molecular target: T5, UniProt Q8VH10
# T5 sequence (whole entry): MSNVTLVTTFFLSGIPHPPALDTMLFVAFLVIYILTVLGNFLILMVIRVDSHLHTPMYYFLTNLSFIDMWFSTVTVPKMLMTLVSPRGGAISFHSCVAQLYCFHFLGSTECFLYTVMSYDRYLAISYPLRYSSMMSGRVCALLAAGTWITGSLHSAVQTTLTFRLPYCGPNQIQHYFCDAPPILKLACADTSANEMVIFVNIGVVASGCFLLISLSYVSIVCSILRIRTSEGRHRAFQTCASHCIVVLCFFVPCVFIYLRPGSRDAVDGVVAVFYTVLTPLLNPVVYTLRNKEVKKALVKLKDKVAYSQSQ
# How it was run: as §1
# UniProt Q8VH16 = molecular target: T6, UniProt Q8VH16
# T6 sequence (whole entry): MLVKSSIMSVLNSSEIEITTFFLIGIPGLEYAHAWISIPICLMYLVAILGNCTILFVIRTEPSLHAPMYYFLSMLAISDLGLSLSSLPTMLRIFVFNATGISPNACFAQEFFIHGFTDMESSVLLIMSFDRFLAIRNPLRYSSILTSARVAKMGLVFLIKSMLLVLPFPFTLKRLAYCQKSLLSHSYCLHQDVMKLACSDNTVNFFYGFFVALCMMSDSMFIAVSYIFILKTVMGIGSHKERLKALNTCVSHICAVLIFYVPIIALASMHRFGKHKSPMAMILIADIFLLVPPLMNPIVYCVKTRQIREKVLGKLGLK
# How it was run: as §1
# UniProt Q8VH18 = molecular target: T7, UniProt Q8VH18
# T7 sequence (whole entry): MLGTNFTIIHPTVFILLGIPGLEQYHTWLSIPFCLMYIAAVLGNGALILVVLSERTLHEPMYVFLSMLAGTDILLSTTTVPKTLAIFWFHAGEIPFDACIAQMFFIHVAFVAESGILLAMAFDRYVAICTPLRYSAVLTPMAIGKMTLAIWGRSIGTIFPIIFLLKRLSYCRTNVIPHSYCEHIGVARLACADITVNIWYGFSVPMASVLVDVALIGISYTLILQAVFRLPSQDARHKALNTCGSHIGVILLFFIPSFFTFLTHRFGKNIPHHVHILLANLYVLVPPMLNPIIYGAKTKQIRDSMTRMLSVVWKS
# How it was run: as §1
# UniProt Q8VH20 = molecular target: T8, UniProt Q8VH20
# T8 sequence (whole entry): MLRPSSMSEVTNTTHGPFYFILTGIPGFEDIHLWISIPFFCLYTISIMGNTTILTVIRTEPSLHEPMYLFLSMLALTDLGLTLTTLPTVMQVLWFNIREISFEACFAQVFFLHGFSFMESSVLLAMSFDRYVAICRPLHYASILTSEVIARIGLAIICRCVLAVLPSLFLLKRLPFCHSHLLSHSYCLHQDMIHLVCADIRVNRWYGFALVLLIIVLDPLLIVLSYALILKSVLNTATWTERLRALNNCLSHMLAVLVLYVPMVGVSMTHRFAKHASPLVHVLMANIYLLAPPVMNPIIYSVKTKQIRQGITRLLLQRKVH
# How it was run: as §1
# UniProt Q8VH21 = molecular target: T9, UniProt Q8VH21
# T9 sequence (whole entry): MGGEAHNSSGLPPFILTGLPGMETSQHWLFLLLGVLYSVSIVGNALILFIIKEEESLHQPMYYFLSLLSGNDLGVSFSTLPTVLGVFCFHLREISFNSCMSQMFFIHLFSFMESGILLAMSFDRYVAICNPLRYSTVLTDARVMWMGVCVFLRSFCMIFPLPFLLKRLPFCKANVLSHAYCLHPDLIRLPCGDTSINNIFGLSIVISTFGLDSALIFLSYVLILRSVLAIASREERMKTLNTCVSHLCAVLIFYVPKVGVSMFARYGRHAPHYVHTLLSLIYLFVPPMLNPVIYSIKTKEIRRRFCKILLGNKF
# How it was run: as §1
Compound,odorant receptor agonist call (UniProt Q8VGX8),odorant receptor agonist call (UniProt Q8VGY6),odorant receptor agonist call (UniProt Q8VGZ2),odorant receptor agonist call (UniProt Q8VGZ7),odorant receptor agonist call (UniProt Q8VH10),odorant receptor agonist call (UniProt Q8VH16),odorant receptor agonist call (UniProt Q8VH18),odorant receptor agonist call (UniProt Q8VH20),odorant receptor agonist call (UniProt Q8VH21)
CCCCCCCCCC(=O)[O-].[H+],active,inactive,active,inactive,inactive,inactive,inactive,active,inactive
CCCCCCOC(C)=O,inactive,inactive,inactive,inactive,inactive,inactive,,inactive,inactive
CCCCCCCCO,inactive,inactive,inactive,inactive,inactive,inactive,active,inactive,inactive
CCCCCOC(=O)CCCCC,inactive,inactive,inactive,inactive,inactive,inactive,,inactive,inactive
CCCCCCO,inactive,inactive,inactive,inactive,inactive,inactive,inactive,inactive,inactive
C=CCOC(=O)CCCCCC,inactive,inactive,inactive,inactive,inactive,inactive,,inactive,inactive
CCCCCCCCCS,inactive,inactive,inactive,inactive,inactive,inactive,,inactive,inactive
CCOC(=O)C(C)C,inactive,inactive,inactive,inactive,inactive,inactive,,inactive,inactive
CCCC(=O)C(C)=O,inactive,inactive,inactive,inactive,inactive,inactive,,inactive,inactive
O=C(c1ccccc1)c1ccccc1,inactive,inactive,inactive,inactive,inactive,inactive,,inactive,inactive
CCCCOC=O,inactive,inactive,inactive,inactive,inactive,inactive,,inactive,inactive
